Sampled rows, rich in hits. Any-hit rate of the full collection: about 2.3%.
TRPC4 inh – inhibitors of mouse TRPC4 channel, primary screen, Fluo4 calcium, HEK293 TRPC4beta/mu-opioid cells; DAMGO-evoked Fluo4 calcium flux; hits give low values; B-score at 10 µM; actives 0.39% (n = 300,000);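 active = B-score over 3 SD under the library average, no early fluorescence shift, positive overall ratio signal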
Target sequence (Q9QUQ5 whole entry, looked up): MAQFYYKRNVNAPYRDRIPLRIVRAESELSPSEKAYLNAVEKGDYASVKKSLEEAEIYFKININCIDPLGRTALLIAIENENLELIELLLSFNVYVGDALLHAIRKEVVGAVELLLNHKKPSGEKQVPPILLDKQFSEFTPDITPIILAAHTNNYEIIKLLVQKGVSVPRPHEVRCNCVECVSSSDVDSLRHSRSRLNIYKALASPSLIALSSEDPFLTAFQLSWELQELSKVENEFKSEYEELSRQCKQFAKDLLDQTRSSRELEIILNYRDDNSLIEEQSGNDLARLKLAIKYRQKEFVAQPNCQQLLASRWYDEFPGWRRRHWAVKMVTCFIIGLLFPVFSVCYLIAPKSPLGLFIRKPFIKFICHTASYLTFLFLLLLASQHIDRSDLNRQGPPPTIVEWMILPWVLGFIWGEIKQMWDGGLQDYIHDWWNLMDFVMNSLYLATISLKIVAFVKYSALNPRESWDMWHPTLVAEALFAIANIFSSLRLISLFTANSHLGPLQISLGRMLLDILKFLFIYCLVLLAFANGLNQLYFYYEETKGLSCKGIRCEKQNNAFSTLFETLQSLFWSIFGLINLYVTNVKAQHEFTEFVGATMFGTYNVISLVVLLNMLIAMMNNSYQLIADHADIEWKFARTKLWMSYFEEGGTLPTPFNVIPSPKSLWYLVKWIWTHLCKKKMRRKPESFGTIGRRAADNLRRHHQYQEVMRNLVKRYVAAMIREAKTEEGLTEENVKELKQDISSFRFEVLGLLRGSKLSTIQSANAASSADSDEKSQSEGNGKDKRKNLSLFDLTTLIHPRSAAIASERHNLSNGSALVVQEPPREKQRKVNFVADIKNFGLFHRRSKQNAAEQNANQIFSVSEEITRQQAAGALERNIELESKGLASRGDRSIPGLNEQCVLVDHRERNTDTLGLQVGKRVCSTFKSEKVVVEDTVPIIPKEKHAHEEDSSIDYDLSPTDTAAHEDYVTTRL
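System: stable TRPC4beta/mu-opioid receptor HEK293 cells; Dosing: single-point compound dosing; Measured by: Fluo4 Ca2+ flux fluorescence; Read-out basis: per-well B score of integrated baseline-normalized Fluo4 ratio.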
TRPC6 inhibitor – mouse TRPC6 channel inhibitors, primary screen, cell-based, HEK293, membrane potential dye. Short transient receptor potential channel 6 (Mus musculus), Q61143. ACh-evoked depolarization; hits give low values. B-score at 10 µM. actives 1.1% (n = 310,000);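 active = B-score under library mean minus 3 SD, initial fluorescence not abnormally high, positive integrated signal ratio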;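 also: B-score derived from integrated fluorescence ratio over the kinetic read; more negative B-score means stronger inhibition of depolarization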
TRPC4 potent – positive allosteric modulators of TRPC4, primary screen, cell-based, mouse TRPC4beta, HEK293 mu-opioid, Fluo-4 calcium; Short transient receptor potential channel 4 (Mus musculus), Q9QUQ5; DAMGO EC20, Fluo-4 Ca2+ flux; hits give high values; B-score at 10 µM; actives 0.42% (n = 310,000);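 active = B-score of calcium response area above 5 SD of library B-scores, with initial fluorescence ratio within 5 SD of library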;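 also: B-score of integrated fluorescence ratio over time as area under calcium response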
TRPC6 act – mouse TRPC6 channel activators, primary screen, cell-based, HEK293, membrane potential dye | HEK293-TRPC6 membrane potential dye fluorescence; hits give high values | actives 0.13% (n = 310,000) | AID 2550, 2010 | B-score at 10 µM | Short transient receptor potential channel 6 (Mus musculus), Q61143;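 active = B-score of the integrated fluorescence ratio above library mean plus 3 SD, and starting fluorescence ratio within library mean plus 5 SD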;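 also: higher score means more depolarization so channel activation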
TRPC4 agonist – activators of mouse TRPC4 channel, primary screen, Fluo4 calcium, HEK293 TRPC4beta/mu-opioid cells; actives 0.49% (n = 310,000); Fluo4 calcium fluorescence; hits give high values; Short transient receptor potential channel 4 (Mus musculus), Q9QUQ5; B-score at 10 µM;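 active = B-score above 5 SD of library B-scores, and initial fluorescence ratio not above library mean plus 5 SD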;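 also: positive B-score marks a calcium rise read as TRPC4 activation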
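System – HEK293 cells stably co-expressing mouse TRPC4beta and mu-opioid receptor · Signal – Fluo4 calcium-sensitive dye fluorescence, kinetic, 1 Hz baseline · Benchmarks – buffer (low) and maximal DAMGO (high) · Read-out – B score of integrated fluorescence ratio per well · Incubation – dye loading 45 min room temperature, 110 s kinetic read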
* hit, by the source's call; i = inactive.

SMILES	TRPC4 inh	TRPC6 inhibitor	TRPC4 potent	TRPC6 act	TRPC4 agonist
O=C(NCC1CCCC(CNC(=O)Nc2ccc(Cl)cn2)C1)Nc1ccc(Cl)cn1 (centres undefined)	i	i	i	i	i
CC(=O)n1cc(N(C(=O)CCl)c2ccc([N+](=O)[O-])cc2)c2ccccc21	i	i	i	i	i
COc1cc2c(cc1OC)C(c1ccc(-c3ccc(Cl)c(Cl)c3)o1)=NCC2	i	i	i	i	i
Cc1ccc(NC(=O)Cn2cc(C(F)(F)F)cc(Cl)c2=O)cc1S(=O)(=O)N1CCCCC1	i	i	i	i	i
COC(=O)C1=C(C)N=c2s/c(=C3\C(=O)Nc4ccccc43)c(=O)n2C1c1ccccc1 (centres undefined)	i	-5.9*	i	i	i
Cc1ccc(S(=O)(=O)Nc2ccc(S(=O)(=O)N3CCOCC3)cc2)cc1[N+](=O)[O-]	i	i	i	i	i
COC(=O)c1ccc(C(=S)NCC2(N(C)C)CCCCC2)cc1	i	i	i	i	101*
COc1cccc(Cn2c(Oc3cccc(C)c3)nc3c2c(=O)n(C)c(=O)n3C)c1	i	i	i	i	i
CC(=O)c1cnc(Nc2cccc(C)c2)s1	i	i	i	i	i
O=c1sc2ccccc2c(N2CCOCC2)c1[N+](=O)[O-]	i	i	i	i	i
CCN1CC2=C(OC(N)=C(C#N)C2c2cccs2)/C(=C/c2cccs2)C1 (centres undefined)	i	i	12*	i	i
Nc1cc(=O)nc(SCC(=O)N2CCN(c3ccccc3)CC2)n1-c1ccccc1	i	i	i	i	i
COc1ccc(OCC(O)CNCCOc2ccccc2OC)c(C(C)(C)C)c1 (centres undefined)	i	i	i	i	i
CCC1(c2ccc(F)cc2)NC(=O)N(CC(=O)c2cc(C)n(C3CC3)c2C)C1=O (centres undefined)	i	i	16*	i	54*
NC(CCCCc1ccccc1)c1cccc2ccccc12 (centres undefined)	i	-7.9*	i	i	i
COc1ccccc1Nc1nc(NCCO)c2ccccc2n1	i	i	i	i	i
CCOc1ccc(CSC(=N)N)cc1[N+](=O)[O-]	i	i	i	i	77*
O=C(Nc1nc2c(Br)cccc2s1)C1CC1	i	i	i	i	i
Fc1ccccc1COc1ccc(Br)cc1CNCC1CCCO1 (centres undefined)	-6*	i	i	i	i
Cc1ccc(C(=O)NCC(=O)OCc2csc(-c3ccccc3)n2)cc1	i	i	i	i	i
Cc1ccc(NC(=S)NC2CC3CCCC(C2)N3Cc2cccs2)cc1 (centres undefined)	i	i	i	i	48*
CN(C)C(CNC(=O)CCS(=O)(=O)c1ccccc1)c1ccccc1 (centres undefined)	i	i	i	i	96*
c1ccc(NC2=Nc3cccc4cccc2c34)cc1	i	i	i	i	i
CCn1cc[n+](C)c1P(c1ccccc1)c1ccccc1	-5*	i	i	i	51*
CCOc1cc(/C=C2\C(=N)N3N=CSC3=NC2=O)ccc1OS(=O)(=O)c1ccccc1	-6*	i	i	i	i
O=C(c1ccc(CN2CCOCC2)cc1)N1CCN(c2ccccc2)CC1	-6*	i	i	i	i
CCOC(=O)c1c(N)c2cc([N+](=O)[O-])ccc2n1C	i	i	i	i	i
CC1(C)CC(=O)C(C=NCCN2CCN(C(=O)CCl)CC2)=C(O)C1	i	i	34*	i	i
NC(=O)c1nsc(C(=O)N(Cc2ccc(F)cc2)C(C(=O)NCC2CCCO2)c2ccc(F)cc2)c1N (centres undefined)	-7*	i	i	i	i
C=CCn1c(=O)c2c(nc(-n3nc(C)cc3C)n2C)n(C)c1=O	i	i	i	i	i
